Changes are numbered by the printed parent chain. Values belong to the molecule of their own block, whether it stands above or below them.
Experiments:
PLCδ1 PH domain = biological target: T1, PLCδ1 PH domain (Rattus norvegicus, UniProt P10688); test: Isothermal titration calorimetry, PLCδ1 PH domain; type: binding; settings: read-out: dissociation constant (KD) by ITC; PBS, 25°C; three independent experiments
T1 sequence (P10688 11-140): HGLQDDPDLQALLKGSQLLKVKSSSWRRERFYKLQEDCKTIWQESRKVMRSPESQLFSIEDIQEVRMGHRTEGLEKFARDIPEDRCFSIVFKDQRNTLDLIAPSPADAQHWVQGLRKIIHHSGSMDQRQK

PdZA = test: Displacement of PdZA from PtdSer/PtdIns; type: binding; settings: vesicles with 5 or 12.5 µM PtdIns(4,5)P2, 15% PtdSer
[1] = biological target: T2, ASAP1 PH domain, lysine 355 mutant (Mus musculus, UniProt Q9QWY8, K355N); test: diC4-PtdIns; type: binding; settings: atypical-site mutant
T2 sequence (Q9QWY8 325-451 K355N): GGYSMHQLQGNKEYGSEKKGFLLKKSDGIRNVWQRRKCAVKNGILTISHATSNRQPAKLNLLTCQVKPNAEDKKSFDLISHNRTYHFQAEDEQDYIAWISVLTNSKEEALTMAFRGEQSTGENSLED
Procedure, shortened: (§1)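 ASAP1 PH domain, wild-type or site-directed mutant, is used at 1 µM and mixed with varying diC4-PtdIns(4,5)P2 in 20 mM HEPES pH 7.4, 100 mM NaCl. Tryptophan fluorescence spectra are recorded with excitation at 280 nm and emission at 310–450 nm. Signal is normalized to fluorescence without diC4-PtdIns(4,5)P2 and plotted against lipid concentration.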

[2] = biological target: T3, ASAP1 PH domain, arginine 360 mutant (Mus musculus, UniProt Q9QWY8, R360Q); test: diC4-PtdIns; type: binding; settings: canonical-site mutant
T3 sequence (Q9QWY8 325-451 R360Q): T2 sequence (Q9QWY8 325-451 K355N) with N31K, R36Q
Procedure, shortened: as §1

ASAP1 [3] = biological target: T4, ASAP1 (Mus musculus, UniProt Q9QWY8); settings: cited from earlier work
T4 sequence (Q9QWY8 325-724): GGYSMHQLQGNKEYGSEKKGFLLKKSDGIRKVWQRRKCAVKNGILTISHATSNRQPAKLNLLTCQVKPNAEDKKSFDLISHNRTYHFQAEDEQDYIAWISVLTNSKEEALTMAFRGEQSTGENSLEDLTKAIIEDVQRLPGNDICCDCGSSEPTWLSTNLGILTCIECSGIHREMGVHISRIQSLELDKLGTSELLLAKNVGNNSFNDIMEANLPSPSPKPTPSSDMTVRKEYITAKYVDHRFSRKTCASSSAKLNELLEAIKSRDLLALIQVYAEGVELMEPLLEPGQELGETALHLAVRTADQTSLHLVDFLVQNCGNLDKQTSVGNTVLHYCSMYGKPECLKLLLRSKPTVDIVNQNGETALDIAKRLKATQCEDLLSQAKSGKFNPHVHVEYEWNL

ASAP1 [4] = biological target: T4, ASAP1; test: Anionic phospholipid dependence of ASAP1; type: biochemical; settings: LUVs; from C50 values
Procedure, shortened: (§2)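 Construct is PZA, the PH–Arf GAP–ankyrin repeat fragment of ASAP1, prepared as previously described. It is titrated into reactions with myrArf1·GTP as substrate and LUVs of the indicated lipid composition (e.g. 15% PtdSer, 10% PtdIns(4,5)P2, or both). Reactions run 3 min. Percent of Arf-bound GTP hydrolyzed is plotted against PZA concentration. C50 is the PZA concentration giving 50% hydrolysis, estimated from three experiments.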

myrArf1·GTP = type: biochemical; settings: absence of anionic phospholipid
Procedure, shortened: as §2

Molecule: O=P(O)(O)O[C@@H]1[C@H](O)[C@H](O)[C@@H](OP(=O)(O)O)[C@H](OP(=O)(O)O)[C@H]1O [Ins(1,4,5)P3, inositol 1,4,5-trisphosphate]
Kd (PLCδ1 PH domain): 180 ± 30 nM
Ins(1,4,5)P3 concentration displacing half of the protein from LUVs (PdZA): less than half the PtdIns(4,5)P2 concentration

B1: Wild-type: His10-[325–724]ASAP1: fragment of ASAP1 comprising the PH, Arf GAP, and Ankyrin repeat domains (protein, UniProt Q9ULH1 325-724, looked up, fragment)
chain: SEKKGYLLKKSDGIRKVWQRRKCSVKNGILTISHATSNRQPAKLNLLTCQVKPNAEDKKSFDLISHNRTYHFQAEDEQDYVAWISVLTNSKEEALTMAFRGEQSAGENSLEDLTKAIIEDVQRLPGNDICCDCGSSEPTWLSTNLGILTCIECSGIHREMGVHISRIQSLELDKLGTSELLLAKNVGNNSFNDIMEANLPSPSPKPTPSSDMTVRKEYITAKYVDHRFSRKTCSTSSAKLNELLEAIKSRDLLALIQVYAEGVELMEPLLEPGQELGETALHLAVRTADQTSLHLVDFLVQNCGNLDKQTALGNTVLHYCSMYSKPECLKLLLRSKPTVDIVNQAGETALDIAKRLKATQCEDLLSQAKSGKFNPHVHVEYEWNLRQEEIDESDDDLDDK
modifications: His10 tag
amount of ASAP1 necessary to hydrolyze 50% of the GTP bound to Arf (C50) (myrArf1·GTP): 1 µM

Now from value to molecule, other results behind:

binding compared with wild-type protein (tryptophan fluorescence) [1]: no effect on binding
binding compared with wild-type protein (tryptophan fluorescence) [2]: reduced binding
Molecule: CCCC(=O)OC[C@H](COP(=O)(O)O[C@@H]1[C@H](O)[C@H](O)[C@@H](OP(=O)(O)O)[C@H](OP(=O)(O)O)[C@H]1O)OC(=O)CCC [diC4-PtdIns(4,5)P2, dibutyryl PtdIns(4,5)P2]
increase of ASAP1 activity at saturating concentrations (ASAP1 [3]; soluble lipid, no bilayer, ref Che et al., 2005): 2- to 4 fold

increase of GAP activity compared with PtdSer alone (ASAP1 [4]): ~1,500 fold
increase of GAP activity compared with no anionic lipid (ASAP1 [4]): approximately 20,000 fold
Molecule: Phosphatidylinositol 4,5-bisphosphate [PtdIns(4,5)P2]
increase of ASAP1 enzymatic activity on binding to the PH domain (ASAP1 [3]; ref Kam et al., 2000): approximately 10,000 fold

increase of GAP activity compared with no anionic lipid (ASAP1 [4]): 15 fold
Molecule: phosphatidylserine [PtdSer]
